Structures can show the parent of a compound that is named as a salt. Activity calls are given as the source filed them. The rule behind the calls is not given here. Square brackets hold non-standard residues; d marks the D form. Peptide text beside a SMILES is read from it. * marks the point of attachment. Fmoc = O=C(OCC1c2ccccc2-c2ccccc21)*; Palmitoyl = CCCCCCCCCCCCCCCC(=O)*; Cha = N[C@@H](CC1CCCCC1)C(=O)O; AMC = Cc1cc(=O)oc2cc(N*)ccc12; Sar = CNCC(=O)O
Tests used:
[1] = Metabolic stability in rat serum assessed as half life at pH 7.5; type: ADME, cell-free
In short: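 Peptide (final 20 µM) was incubated in 25% rat serum with 0.1 M Tris-HCl pH 7.5 at 37 °C, serum pre-warmed 10 min. Aliquots taken up to 8 h were quenched with 15% TCA in 40% isopropanol, held 15 min at -20 °C and centrifuged. Intact peptide was measured by reversed-phase HPLC peak area, and half-life was calculated from the disappearance.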

[2] = molecular target: T1, Galanin receptor type 1 (Homo sapiens, UniProt P47211); assay: Displacement of europium-labeled galanin from human GalR1 expressed in HEK293 EBNA cells; type: cell-based
T1 sequence (P47211 whole entry): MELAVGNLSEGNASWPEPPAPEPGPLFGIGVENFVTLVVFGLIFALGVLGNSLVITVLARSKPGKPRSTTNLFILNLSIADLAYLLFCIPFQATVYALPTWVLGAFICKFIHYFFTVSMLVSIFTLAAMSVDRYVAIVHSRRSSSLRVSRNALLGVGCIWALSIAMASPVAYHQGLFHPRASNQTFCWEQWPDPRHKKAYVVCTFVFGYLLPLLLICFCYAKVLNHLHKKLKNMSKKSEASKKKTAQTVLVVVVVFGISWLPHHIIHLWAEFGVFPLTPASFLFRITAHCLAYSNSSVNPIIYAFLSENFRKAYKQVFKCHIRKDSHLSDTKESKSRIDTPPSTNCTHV

[3] = molecular target: T2, Galanin receptor type 2 (Homo sapiens, UniProt O43603); assay: Displacement of europium-labeled galanin from human GalR2 expressed in CHO-K1 cells; type: cell-based
T2 sequence (O43603 whole entry): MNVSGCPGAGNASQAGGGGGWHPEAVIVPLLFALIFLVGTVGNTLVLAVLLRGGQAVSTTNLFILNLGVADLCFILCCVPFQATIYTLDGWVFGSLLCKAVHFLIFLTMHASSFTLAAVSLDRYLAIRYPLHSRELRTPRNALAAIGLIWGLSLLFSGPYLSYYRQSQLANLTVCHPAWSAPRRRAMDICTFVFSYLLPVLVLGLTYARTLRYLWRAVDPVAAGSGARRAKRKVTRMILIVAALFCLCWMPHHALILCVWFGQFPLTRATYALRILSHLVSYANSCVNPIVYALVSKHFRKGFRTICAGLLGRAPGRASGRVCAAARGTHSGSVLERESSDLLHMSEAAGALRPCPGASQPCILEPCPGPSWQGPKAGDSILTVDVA

[4] = tested on: Mus musculus; assay: Anticonvulsant activity in CF1 mouse assessed as inhibition of 6 Hz corneal stimulation-induced limbic seizures at 4 mg/kg, ip administered 120 mins before 6 Hz corneal stimulation; type: functional, organism-based; design: dose 4 mg/kg; settings: Limbic system
In short: (§1)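 Each analogue given ip at 4 mg/kg to five groups of CF-1 mice (n = 4 per group), one group per time point. Seizure challenge was 6 Hz corneal stimulation (32 mA for 3 s, corneal electrodes) at 15, 30, 60, 120 or 240 min after dosing. A mouse without a limbic seizure (jaw chomping, vibrissae twitching, forelimb clonus, Straub tail) was counted as protected.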

[5] = tested on: Mus musculus; assay: Anticonvulsant activity in CF1 mouse assessed as inhibition of 6 Hz corneal stimulation-induced limbic seizures at 4 mg/kg, ip administered 240 mins before 6 Hz corneal stimulation; type: functional, organism-based; design: dose 4 mg/kg; settings: Limbic system; in short: as §1
[6] = molecular target: T2, Galanin receptor type 2; assay: Binding affinity to human GalR2
[7] = tested on: Mus musculus; assay: Anticonvulsant activity in CF1 mouse assessed as inhibition of 6 Hz corneal stimulation-induced limbic seizures at 4 mg/kg, ip administered 15 mins before 6 Hz corneal stimulation; type: functional, organism-based; design: dose 4 mg/kg; settings: Limbic system; in short: as §1
[8] = tested on: Mus musculus; assay: Anticonvulsant activity in CF1 mouse assessed as inhibition of 6 Hz corneal stimulation-induced limbic seizures at 4 mg/kg, ip administered 60 mins before 6 Hz corneal stimulation; type: functional, organism-based; design: dose 4 mg/kg; settings: Limbic system; in short: as §1

Row | SMILES | half-life [1] [h] | Ki [2] [nM] | Ki [3] [nM] | Kd [6] [nM] | Activity [4] | Activity [5] | Activity [7] | Activity [8]
1 | CCCCCCCCCCCCCCCC(=O)NCCCC[C@H](NC(=O)[C@H](CCCCN)NC(=O)[C@H](CCCCN)NC(=O)[C@@H]1CCCN1C(=O)CNC(=O)[C@H](CC(C)C)NC(=O)[C@H](CC(C)C)NC(=O)[C@H](Cc1ccc(O)cc1)NC(=O)CNC(=O)[C@H](C)NC(=O)[C@H](CO)NC(=O)[C@H](CC(N)=O)NC(=O)[C@H](CC(C)C)NC(=O)[C@@H](NC(=O)[C@@H](N)Cc1c[nH]c2ccccc12)[C@@H](C)O)C(=O)N[C@@H](CCCCN)C(N)=O (H-WTLNSAGYLLGPKKK(Palmitoyl)K-NH2) | > 10 | 387 | 48 | – | – | inactive | – | –
2 | CCCCCCCCCCCCCCCC(=O)NCCCC[C@H](NC(=O)[C@H](CCCCN)NC(=O)[C@H](CCCCN)NC(=O)[C@H](CCCCN)NC(=O)[C@H](CCCCN)NC(=O)[C@H](CC(C)C)NC(=O)[C@H](CC(C)C)NC(=O)[C@H](Cc1ccc(O)cc1)NC(=O)CNC(=O)[C@H](C)NC(=O)[C@H](CO)NC(=O)[C@H](CC(N)=O)NC(=O)[C@H](CC(C)C)NC(=O)[C@@H](NC(=O)[C@H](Cc1c[nH]c2ccccc12)NC(=O)CNC)[C@@H](C)O)C(=O)N[C@@H](CCCCN)C(N)=O (H-[Sar]WTLNSAGYLLKKKKK(Palmitoyl)K-NH2) | 8.7 | 41.5 | 215 | – | Active | – | – | –
3 | CCCCCCCCCCCCCCCC(=O)NCCCC[C@H](NC(=O)[C@H](CCCCN)NC(=O)[C@H](CCCCN)NC(=O)CNC(=O)[C@H](CC(C)C)NC(=O)[C@H](CC(C)C)NC(=O)[C@H](Cc1ccc(O)cc1)NC(=O)CNC(=O)[C@H](C)NC(=O)[C@H](CO)NC(=O)[C@H](CC(N)=O)NC(=O)[C@H](CC(C)C)NC(=O)[C@@H](NC(=O)[C@H](Cc1c[nH]c2ccccc12)NC(=O)CNC)[C@@H](C)O)C(=O)N[C@@H](CCCCN)C(N)=O | 5.6 | 25.5 | 75 | – | inactive | inactive | – | –
4 | CCCCCCCCCCCCCCCC(=O)NCCCC[C@H](NC(=O)[C@@H](CCCCN)NC(=O)[C@@H](CCCCN)NC(=O)[C@@H]1CCCN1C(=O)CNC(=O)[C@H](CC(C)C)NC(=O)[C@H](CC(C)C)NC(=O)[C@H](Cc1ccc(O)cc1)NC(=O)CNC(=O)[C@H](C)NC(=O)[C@H](CO)NC(=O)[C@H](CC(N)=O)NC(=O)[C@H](CC(C)C)NC(=O)[C@@H](NC(=O)[C@H](Cc1c[nH]c2ccccc12)NC(=O)CNC)[C@@H](C)O)C(=O)N[C@H](CCCCN)C(N)=O | > 10 | 0.9 | – | – | – | – | – | –
5 | CCCCCCCCCCCCCCCC(=O)NCCCC[C@H](NC(=O)[C@H](CCCNC(=N)N)NC(=O)[C@H](CCCNC(=N)N)NC(=O)[C@@H]1CCCN1C(=O)CNC(=O)[C@H](CC(C)C)NC(=O)[C@H](CC(C)C)NC(=O)[C@H](Cc1ccc(O)cc1)NC(=O)CNC(=O)[C@H](C)NC(=O)[C@H](CO)NC(=O)[C@H](CC(N)=O)NC(=O)[C@H](CC(C)C)NC(=O)[C@@H](NC(=O)[C@H](Cc1c[nH]c2ccccc12)NC(=O)CNC)[C@@H](C)O)C(=O)N[C@@H](CCCNC(=N)N)C(N)=O | – | – | – | – | – | inactive | – | Active
6 | CCCCCCCCCCCCCCCC(=O)NCCCC[C@@H](NC(=O)[C@H](CCCCN)NC(=O)[C@@H](CCCCN)NC(=O)[C@H]1CCCN1C(=O)CNC(=O)[C@H](CC(C)C)NC(=O)[C@H](CC(C)C)NC(=O)[C@H](Cc1ccc(O)cc1)NC(=O)CNC(=O)[C@H](C)NC(=O)[C@H](CO)NC(=O)[C@H](CC(N)=O)NC(=O)[C@H](CC(C)C)NC(=O)[C@@H](NC(=O)[C@H](Cc1c[nH]c2ccccc12)NC(=O)CNC)[C@@H](C)O)C(=O)N[C@@H](CCCCN)C(N)=O | – | – | – | – | – | – | – | Active

Further lines, with some results ahead:

Row | half-life [1] [h] | Ki [2] [nM] | Ki [3] [nM] | Kd [6] [nM] | SMILES | Activity [4] | Activity [5] | Activity [7] | Activity [8]
7 | > 10 | 1.9 | 22 | – | CCCCCCCCCCCCCCCC(=O)NCCCC[C@H](NC(=O)[C@H](CCCCN)NC(=O)[C@H](CCCCN)NC(=O)[C@H](CCCCN)NC(=O)[C@@H]1CCCN1C(=O)CNC(=O)[C@H](CC(C)C)NC(=O)[C@H](CC(C)C)NC(=O)[C@H](Cc1ccc(O)cc1)NC(=O)CNC(=O)[C@H](C)NC(=O)[C@H](CO)NC(=O)[C@H](CC(N)=O)NC(=O)[C@H](CC(C)C)NC(=O)[C@@H](NC(=O)[C@H](Cc1c[nH]c2ccccc12)NC(=O)CNC)[C@@H](C)O)C(N)=O | inactive | inactive | – | –
8 | – | – | – | 24000 | Cc1cc(=O)oc2cc(NC(=O)[C@@H](CCCCN)NC(=O)[C@H](CC3CCCCC3)NC(=O)OCC3c4ccccc4-c4ccccc43)ccc12 [GALNON] (Fmoc-[Cha]-[dK]-{AMC}) | – | – | – | –
9 | – | – | – | 1.8 | CC(C)C[C@H](NC(=O)[C@H](CC(C)C)NC(=O)[C@H](Cc1ccc(O)cc1)NC(=O)CNC(=O)[C@H](C)NC(=O)[C@H](CO)NC(=O)[C@H](CC(N)=O)NC(=O)[C@H](CC(C)C)NC(=O)[C@@H](NC(=O)[C@@H](N)Cc1c[nH]c2ccccc12)[C@@H](C)O)C(=O)O | – | – | – | –
10 | > 10 | 25.5 | 108 | – | CCCCCCCCCCCCCCCC(=O)NCCCC[C@H](NC(=O)[C@@H]1CCCN1C(=O)CNC(=O)[C@H](CC(C)C)NC(=O)[C@H](CC(C)C)NC(=O)[C@H](Cc1ccc(O)cc1)NC(=O)CNC(=O)[C@H](C)NC(=O)[C@H](CO)NC(=O)[C@H](CC(N)=O)NC(=O)[C@H](CC(C)C)NC(=O)[C@@H](NC(=O)[C@H](Cc1c[nH]c2ccccc12)NC(=O)CNC)[C@@H](C)O)C(=O)N[C@@H](CCCCN)C(=O)N[C@@H](CCCCN)C(=O)N[C@@H](CCCCN)C(N)=O | inactive | – | inactive | –
11 | 4.8 | 3.3 | 65.5 | – | CCCCCCCCCCCCCCCC(=O)NCCCC[C@H](NC(=O)[C@H](CCCN=C(N)N)NC(=O)[C@H](CCCN=C(N)N)NC(=O)[C@@H]1CCCN1C(=O)CNC(=O)[C@H](CC(C)C)NC(=O)[C@H](CC(C)C)NC(=O)[C@H](Cc1ccc(O)cc1)NC(=O)CNC(=O)[C@H](C)NC(=O)[C@H](CO)NC(=O)[C@H](CC(N)=O)NC(=O)[C@H](CC(C)C)NC(=O)[C@@H](NC(=O)[C@H](Cc1c[nH]c2ccccc12)NC(=O)CNC)[C@@H](C)O)C(=O)N[C@@H](CCCN=C(N)N)C(N)=O | – | – | – | –
12 | – | – | – | > 100000 | COC(=O)[C@H](CCCCN)NC(=O)[C@]1(C)NC(=O)c2nc(oc2C)[C@](C)(C(=O)NC2c3ccccc3-c3ccccc32)NC(=O)c2nc(oc2C)[C@](C)(C(=O)NCC2CCCCC2)NC(=O)c2nc1oc2C [GALMIC TFA] | – | – | – | –
13 | 8.6 | 6 | 28 | – | CCCCCCCCCCCCCCCC(=O)NCCCC[C@H](NC(=O)[C@H](CCCCN)NC(=O)[C@@H]1CCCN1C(=O)CNC(=O)[C@H](CC(C)C)NC(=O)[C@H](CC(C)C)NC(=O)[C@H](Cc1ccc(O)cc1)NC(=O)CNC(=O)[C@H](C)NC(=O)[C@H](CO)NC(=O)[C@H](CC(N)=O)NC(=O)[C@H](CC(C)C)NC(=O)[C@@H](NC(=O)[C@H](Cc1c[nH]c2ccccc12)NC(=O)CNC)[C@@H](C)O)C(=O)N[C@@H](CCCCN)C(=O)N[C@@H](CCCCN)C(N)=O | inactive | inactive | – | inactive
14 | > 10 | 5.3 | 22.5 | – | CCCCCCCCCCCCCCCC(=O)NCCCC[C@H](NC(=O)[C@H](CCCCN)NC(=O)[C@H](CCCCN)NC(=O)[C@@H]1CCCN1C(=O)CNC(=O)[C@H](CC(C)C)NC(=O)[C@H](CC(C)C)NC(=O)[C@H](Cc1ccc(O)cc1)NC(=O)CNC(=O)[C@H](C)NC(=O)[C@H](CO)NC(=O)[C@H](CC(N)=O)NC(=O)[C@H](CC(C)C)NC(=O)[C@@H](NC(=O)[C@H](Cc1c[nH]c2ccccc12)NC(=O)CN)[C@@H](C)O)C(=O)N[C@@H](CCCCN)C(N)=O | inactive | inactive | – | –
15 | > 10 | 21.5 | 51 | – | CCCCCCCCCCCCCCCC(=O)NCCCC[C@H](NC(=O)[C@H](CCCCN)NC(=O)[C@H](CCCCN)NC(=O)[C@@H]1CCCN1C(=O)CNC(=O)[C@H](CC(C)C)NC(=O)[C@H](CC(C)C)NC(=O)[C@H](Cc1ccc(O)cc1)NC(=O)CNC(=O)[C@H](C)NC(=O)[C@H](CO)NC(=O)[C@H](CC(N)=O)NC(=O)[C@H](CC(C)C)NC(=O)[C@@H](NC(=O)[C@H](Cc1c[nH]c2ccccc12)NC(=O)CCCCCN)[C@@H](C)O)C(=O)N[C@@H](CCCCN)C(N)=O | – | – | Active | –
